Laboratory results from ChEMBL document CHEMBL3045292, “Synthesis and herbicidal activity of 2-(7-fluoro-3-oxo- 3,4-dihydro-2H-benzo[b][1,4]oxazin-6-yl)isoindoline-1,3-diones” (J Agric Food Chem, 2005).

Experiments:
[1] = (§1) Phytotoxicity against Triticum aestivum (wheat) assessed as growth inhibition at 30 g/ha post-emergence treatment measured after 15 days by crop-selectivity assay; assay type: organism-based; conditions: in vivo, 30 g/ha, read-out: GI
[2] = (§2) Phytotoxicity against Zea mays (maize) assessed as growth inhibition at 150 g/ha pre-emergence treatment measured after 15 days by crop-selectivity assay; assay type: organism-based; conditions: in vivo, 150 g/ha, read-out: GI
Outline: (§3)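 Compounds were formulated as 100 g/L emulsifiable concentrates, with DMF as solvent and Tween-80 as emulsifier, then diluted in water to the required rate. They were sprayed on pot-grown plants in a greenhouse, in clay soil (pH 6.5, 1.6% organic matter, 37.3% clay, CEC 12.1 cmol/kg). Untreated and DMF-treated plants served as controls. Percent growth inhibition was scored visually 15 days after treatment.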

[3] = Phytotoxicity against Glycine max (soybean) assessed as growth inhibition at 150 g/ha pre-emergence treatment measured after 15 days by crop-selectivity assay; assay type: organism-based; conditions: in vivo, read-out: GI
[4] = (§4) Phytotoxicity against Zea mays (maize) assessed as growth inhibition at 75 g/ha pre-emergence treatment measured after 15 days by crop-selectivity assay; assay type: organism-based; conditions: in vivo, 75 g/ha, read-out: GI; outline: as §3
[5] = Phytotoxicity against Triticum aestivum (wheat) assessed as growth inhibition at 75 g/ha pre-emergence treatment measured after 15 days by crop-selectivity assay; assay type: organism-based; conditions: in vivo, read-out: GI; outline: as §3
[6] = Phytotoxicity against Oryza sativa (rice) assessed as growth inhibition at 75 g/ha pre-emergence treatment measured after 15 days by crop-selectivity assay; assay type: organism-based; conditions: in vivo, read-out: GI
[7] = (§5) Phytotoxicity against Glycine max (soybean) assessed as growth inhibition at 75 g/ha pre-emergence treatment measured after 15 days by crop-selectivity assay; assay type: organism-based; conditions: in vivo, 75 g/ha, read-out: GI
Zea mays [8] = assay: Phytotoxicity against Zea mays (maize) assessed as growth inhibition at 30 g/ha pre-emergence treatment measured after 15 days by crop-selectivity assay; assay type: organism-based; conditions: in vivo, other, 360 h; outline: as §3
[9] = (§6) Phytotoxicity against Triticum aestivum (wheat) assessed as growth inhibition at 30 g/ha pre-emergence treatment measured after 15 days by crop-selectivity assay; assay type: organism-based; conditions: in vivo, 30 g/ha, read-out: GI; outline: as §3
[10] = (§7) Phytotoxicity against Triticum aestivum (wheat) assessed as growth inhibition at 15 g/ha pre-emergence treatment measured after 15 days by crop-selectivity assay; assay type: organism-based; conditions: in vivo, 15 g/ha, read-out: GI
Triticum aestivum [11] = assay: Phytotoxicity against Triticum aestivum (wheat) assessed as growth inhibition at 7.5 g/ha pre-emergence treatment measured after 15 days by crop-selectivity assay; assay type: organism-based; conditions: in vivo, other, 360 h; outline: as §3
[12] = Phytotoxicity against Gossypium (cotton) assessed as growth inhibition at 30 g/ha post-emergence treatment measured after 15 days by crop-selectivity assay; assay type: organism-based; conditions: in vivo, read-out: GI
[13] = Phytotoxicity against Zea mays (maize) assessed as growth inhibition at 15 g/ha post-emergence treatment measured after 15 days by crop-selectivity assay; assay type: organism-based; conditions: in vivo, read-out: GI; outline: as §3
[14] = (§8) Phytotoxicity against Triticum aestivum (wheat) assessed as growth inhibition at 15 g/ha post-emergence treatment measured after 15 days by crop-selectivity assay; assay type: organism-based; conditions: in vivo, 15 g/ha, read-out: GI
[15] = (§9) Phytotoxicity against Oryza sativa (rice) assessed as growth inhibition at 7.5 g/ha pre-emergence treatment measured after 15 days by crop-selectivity assay; assay type: organism-based; conditions: in vivo, 7.5 g/ha, read-out: GI
Glycine max [16] = assay: Phytotoxicity against Glycine max (soybean) assessed as growth inhibition at 7.5 g/ha pre-emergence treatment measured after 15 days by crop-selectivity assay; assay type: organism-based; conditions: in vivo, other, 360 h
Gossypium = assay: Phytotoxicity against Gossypium (cotton) assessed as growth inhibition at 7.5 g/ha pre-emergence treatment measured after 15 days by crop-selectivity assay; assay type: organism-based; conditions: in vivo, other, 360 h
Digitaria sanguinalis = assay: Herbicidal activity against crabgrass Digitaria sanguinalis(hairy crabgrass) assessed as weed growth inhibition at 75 g/ha post-emergence treatment […]; assay type: functional; conditions: read-out: GI
Outline: (§10)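 Pot-grown plants in the greenhouse, in clay soil (pH 6.5, 1.6% organic matter, 37.3% clay, CEC 12.1 cmol/kg). Compound was made up as a 100 g/L emulsified concentrate (DMF, Tween-80), diluted in water and sprayed at 75 g ai/ha. Pre-emergence spraying was 24 h after sowing; post-emergence at two-leaf (dicots) or one-leaf (monocots) stage. Untreated and DMF controls. Percent growth inhibition scored visually 15 days post-treatment.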

Amaranthus blitum [17] = assay: Herbicidal activity against Amaranthus blitum assessed as weed growth inhibition at 75 g/ha post-emergence treatment […]; assay type: functional; conditions: read-out: GI; outline: as §10
Chenopodium album = assay: Herbicidal activity against fat hen Chenopodium album assessed as weed growth inhibition at 75 g/ha post-emergence treatment […]; assay type: functional; conditions: read-out: GI; outline: as §10
[18] = (§11) Phytotoxicity against Triticum aestivum (wheat) assessed as growth inhibition at 7.5 g/ha post-emergence treatment measured after 15 days by crop-selectivity assay; assay type: organism-based; conditions: in vivo, 7.5 g/ha, read-out: GI; outline: as §3
[19] = (§12) Phytotoxicity against Oryza sativa (rice) assessed as growth inhibition at 7.5 g/ha post-emergence treatment measured after 15 days by crop-selectivity assay; assay type: organism-based; conditions: in vivo, 7.5 g/ha, read-out: GI
Amaranthus blitum [20] = assay: Herbicidal activity against Amaranthus blitum assessed as weed growth inhibition at 75 g/ha pre-emergence treatment […]; assay type: functional; conditions: read-out: GI; outline: as §10
Triticum aestivum [21] = assay: as §1; assay type: organism-based; conditions: in vivo, other, 360 h
Zea mays [22] = assay: as §2; assay type: organism-based; conditions: in vivo, other, 360 h; outline: as §3
Zea mays [23] = assay: as §4; assay type: organism-based; conditions: in vivo, other, 360 h; outline: as §3
Glycine max [24] = assay: as §5; assay type: organism-based; conditions: in vivo, other, 360 h
Triticum aestivum [25] = assay: as §6; assay type: organism-based; conditions: in vivo, other, 360 h; outline: as §3
Triticum aestivum [26] = assay: as §7; assay type: organism-based; conditions: in vivo, other, 360 h
Triticum aestivum [27] = assay: as §8; assay type: organism-based; conditions: in vivo, other, 360 h
Oryza sativa [28] = assay: as §9; assay type: organism-based; conditions: in vivo, other, 360 h
Triticum aestivum [29] = assay: as §11; assay type: organism-based; conditions: in vivo, other, 360 h; outline: as §3
Oryza sativa [30] = assay: as §12; assay type: organism-based; conditions: in vivo, other, 360 h

SMILES | inhibition at 360 h [3] | inhibition at 360 h [5] | inhibition at 360 h [6] | growth inhibition (GI) (Zea mays [8]) | growth inhibition (GI) (Triticum aestivum [11]) | inhibition at 360 h [12] | inhibition at 360 h [13] | growth inhibition (GI) (Glycine max [16]) | growth inhibition (GI) (Gossypium) | inhibition of growth at 75 g/ha (Digitaria sanguinalis) | inhibition of growth at 75 g/ha (Amaranthus blitum [17]) | inhibition of growth at 75 g/ha (Chenopodium album) | inhibition of growth at 75 g/ha (Amaranthus blitum [20]) | further results
C#CCN1C(=O)COc2cc(F)c(N3C(=O)C4=C(CCCC4)C3=O)cc21 [FLUMIOXAZIN] | > 10% | > 10% | > 10% | Non-toxic | Non-toxic | > 10% | > 10% | Non-toxic | Non-toxic | > 80% | > 80% | > 80% | > 80% | inhibition at 360 h [1]: > 10%; inhibition at 360 h [2]: 1%; inhibition at 360 h [4]: 1%; inhibition at 360 h [7]: > 10%; inhibition at 360 h [9]: > 10%; inhibition at 360 h [10]: > 10%; inhibition at 360 h [14]: > 10%; inhibition at 360 h [15]: > 10%; inhibition at 360 h [18]: > 10%; inhibition at 360 h [19]: > 10%
C#CCN1C(=O)COc2cc(F)c(N3C(=O)c4ccc(F)cc4C3=O)cc21 | > 10% | > 10% | > 10% | Non-toxic | Non-toxic | > 10% | 1% | Non-toxic | Non-toxic | > 80% | > 80% | > 80% | > 80% | growth inhibition (GI) (Triticum aestivum [21]): Non-toxic; growth inhibition (GI) (Zea mays [22]): Non-toxic; growth inhibition (GI) (Zea mays [23]): Non-toxic; growth inhibition (GI) (Glycine max [24]): Non-toxic; growth inhibition (GI) (Triticum aestivum [25]): Non-toxic; growth inhibition (GI) (Triticum aestivum [26]): Non-toxic; growth inhibition (GI) (Triticum aestivum [27]): Non-toxic; growth inhibition (GI) (Oryza sativa [28]): Non-toxic; growth inhibition (GI) (Triticum aestivum [29]): Non-toxic; growth inhibition (GI) (Oryza sativa [30]): Non-toxic
